Assay results published in ChEMBL document CHEMBL3588808, “Koumine, Humantenine, and Yohimbane Alkaloids from Gelsemium elegans” (J Nat Prod, 2015).
pIC50: −log10 of the molar value. Each block holds one compound with its values, some of them ahead of it.

Legend:
[1] = Cytotoxicity against human BEAS2B cells by MTT assay; format: cell-based, BEAS-2B; details: for pIC50: Homo sapiens, BEAS-2B, read-out: IC50
[2] = tested on: RAW264.7; assay: Inhibition of nitric oxide production in LPS-activated mouse RAW264.7 cells; format: functional, cell-based; details: for pIC50: Mus musculus, RAW264.7, read-out: IC50
How it was run: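 LPS-activated RAW264.7 macrophages; compounds dissolved in DMSO and diluted in medium to a range of concentrations, top concentration 25 μM; NO production read as absorbance at 570 nm on a plate reader.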

[3] = tested on: SW480; assay: Cytotoxicity against human SW480 cells by MTT assay; format: functional, cell-based; details: for pIC50: Homo sapiens, SW480, read-out: IC50
[4] = tested on: SMMC-7721; assay: Cytotoxicity against human SMMC7721 cells by MTT assay; format: functional, cell-based; details: for pIC50: Homo sapiens, SMMC-7721, read-out: IC50
[5] = tested on: MCF7; assay: Cytotoxicity against human MCF7 cells by MTT assay; format: functional, cell-based; details: for pIC50: Homo sapiens, MCF7, read-out: IC50
[6] = tested on: HL-60; assay: Cytotoxicity against human HL60 cells by MTT assay; format: functional, cell-based; details: for pIC50: Homo sapiens, HL-60, read-out: IC50
[7] = tested on: A549; assay: Cytotoxicity against human A549 cells by MTT assay; format: functional, cell-based; details: for pIC50: Homo sapiens, A549, read-out: IC50

SMILES: COc1ccc2c(c1)N(OC)C(=O)[C@@]21C[C@@H]2NC=C(C=O)[C@@H]3C[C@H]1OC[C@H]23
pIC50 [1]: < 5.00
pIC50 [2]: < 4.60
pIC50 [3]: < 5.00
pIC50 [4]: 5.14
pIC50 [5]: < 5.00
pIC50 [6]: 5.07
pIC50 [7]: 5.03

SMILES: COc1ccc2c(c1)N(OC)C(=O)[C@@]21C[C@@H]2NC[C@](O)(C(C)O)[C@@H]3C[C@H]1OC[C@H]23 (some centres not stated)
pIC50 [2]: < 4.60

SMILES: [O-][n+]1c2c3cc4c(cn3ccc-2c2ccccc21)CCCC4
IC50 ([1]; beas-2b): ND(Insoluble)
IC50 ([2]; raw264.7): ND(Insoluble)
IC50 ([3]; sw480): ND(Insoluble)
IC50 ([4]; smmc-7721): ND(Insoluble)
IC50 ([5]; mcf7): ND(Insoluble)
IC50 ([6]; hl-60): ND(Insoluble)
IC50 ([7]; a549): ND(Insoluble)

SMILES: CCOC(=O)CCc1cc2c3[n-]c4ccccc4c3cc[n+]2cc1C(=O)O
pIC50 [2]: < 4.60

More lines, main results first:

pIC50 [2]: < 4.60
SMILES: CC[C@@]1(O)CN[C@H]2C[C@@]3(C(=O)N(OC)c4ccccc43)[C@@H]3OC[C@H]2[C@H]1[C@@H]3O

pIC50 [2]: < 4.60
SMILES: C=C[C@]12[C@@H]3C[C@@H]4OC[C@@H]3[C@@H](C[C@]13C4=Nc1ccccc13)N(C)[C@H]2O

pIC50 [2]: < 4.60
SMILES: C=C[C@@]12C=N[C@H]3C[C@]14C(=Nc1ccccc14)[C@H]1C[C@@H]2[C@@H]3CO1
pIC50 [1]: 5.07
pIC50 [3]: 5.14
pIC50 [4]: 5.28
pIC50 [5]: 5.03
pIC50 [6]: 5.34
pIC50 [7]: 5.31

pIC50 [2]: < 4.60
SMILES: C=C[C@]12[C@@H]3C[C@@H]4OC[C@@H]3[C@@H](C[C@]13C4=Nc1ccccc13)N(C)[C@@H]2O

pIC50 [2]: < 4.60
SMILES: C[C@H](O)[C@@]12C[N+](C)([O-])[C@@H]3C[C@]14C(=Nc1ccccc14)[C@H]1C[C@@H]2[C@@H]3CO1 (some centres not stated)
